The source of these data is ChEMBL document CHEMBL4837210 (Eur J Med Chem, 2021).

Holding throughout (type): functional
In experiment [1] the test system is Streptococcus pyogenes. The experiment in a line: Antibacterial activity against erythromycin-susceptible Streptococcus pyogenes clinical isolate 1 assessed as bacterial growth inhibition incubated for 24 hrs by CLSI protocol based broth microdilution method.
The subject of experiment [2] is Streptococcus pyogenes. The experiment in a line: Antibacterial activity against erythromycin-resistant Streptococcus pyogenes 2 assessed as bacterial growth inhibition incubated for 24 hrs by CLSI protocol based broth microdilution method.
The subject of experiment [3] is Staphylococcus aureus. The experiment in a line: Antibacterial activity against erythromycin-susceptible Staphylococcus aureus ATCC 25923 assessed as bacterial growth inhibition incubated for 24 hrs by CLSI protocol based broth microdilution method. On the technique in general: Broth dilution looks for growth in wells or tubes with falling amounts of substance.
Experiment [4] has as its system Staphylococcus aureus. In words: Antibacterial activity against methicillin-resistant Staphylococcus aureus ATCC 43300 assessed as inhibition of bacterial growth by broth microdilution method. Conditions: time 24 hrs. In short, it runs like this: (§1)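 Broth microdilution MIC. A 0.5 McFarland suspension was diluted 10-fold and added at 1.5 × 10⁷ cfu/mL to 2-fold dilutions (0.125–64) in Mueller Hinton broth. Incubated aerobically 24 h at 37 °C. MIC was the lowest concentration with no visible turbidity.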

Experiment [5] has as its system Bacillus pumilus. The experiment in a line: Antibacterial activity against penicillin-susceptible Bacillus pumilus CMCC 63202 assessed as bacterial growth inhibition by broth dilution method. Conditions: time 24 hrs. In a few lines:
(§2)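 Broth microdilution in Mueller Hinton broth. A 0.5 McFarland suspension was diluted tenfold, giving an inoculum of 1.5 × 10⁷ cfu/mL. This was added to 2-fold serial compound dilutions from […]. Plates were incubated aerobically at 37 °C for 24 h. MIC was the lowest concentration with no visible turbidity.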

The subject of experiment [6] is Pseudomonas aeruginosa. The experiment in a line: Antibacterial activity against penicillin-susceptible Pseudomonas aeruginosa ATCC27853 assessed as bacterial growth inhibition incubated for 24 hrs by CLSI protocol based broth microdilution method.
Experiment [7] deals with Staphylococcus aureus. In words: Antibacterial activity against penicillin-resistant Staphylococcus aureus assessed as inhibition of bacterial growth measured by broth microdilution method. The following applies: time 24 hrs. In a few lines:
as §1

The test system of experiment [8] is Escherichia coli. In words: Antibacterial activity against penicillin-susceptible Escherichia coli ATCC 25922 assessed as inhibition of bacterial growth measured by broth microdilution method. The following applies: time 24 hrs. In a few lines:
as §2

In experiment [9] the test system is Staphylococcus aureus. In words: Antibacterial activity against Staphylococcus aureus assessed as inhibition of bacterial growth measured by broth microdilution method. Conditions: time 24 hrs. In a few lines:
as §2

Experiment [10] deals with Bacillus subtilis. In words: Antibacterial activity against penicillin-susceptible Bacillus subtilis ATCC 9372 assessed as bacterial growth inhibition incubated for 24 hrs by CLSI protocol based broth microdilution method.
Experiment [11] deals with Staphylococcus epidermidis. In words: Antibacterial activity against penicillin-resistant Staphylococcus epidermidis assessed as inhibition of bacterial growth measured by broth microdilution method. The following applies: time 24 hrs.

Structures are written as SMILES. Where only a bound is given, the exact number is not on record here.

As a reminder, the MIC is the lowest concentration found to suppress growth. With `CCCc1ccc(-c2c3ccccc3[n+](C)c3ccccc23)cc1.[I-]`, the MIC in [1] is 1 µg/mL; in experiment [2], 4 µg/mL; in [3], 0.25 µg/mL; in experiment [4], 4 µg/mL; in [5] it was 2 µg/mL; in experiment [6], above 64 µg/mL. Also, the MIC was 16 µg/mL in experiment [7]; above 64 µg/mL in experiment [8]; 0.25 µg/mL in experiment [9]; 1 µg/mL in [10]; 8 µg/mL in experiment [11].

Consider `CCOc1ccc(C#Cc2c3ccccc3[n+](C)c3ccccc23)cc1.[I-]`, for which the MIC was 16 µg/mL in experiment [1]; 8 µg/mL in experiment [2]; 4 µg/mL in experiment [3]; 4 µg/mL in experiment [4]; 4 µg/mL in experiment [5]; above 64 µg/mL in experiment [6]. The MIC in experiment [7] is 8 µg/mL; in experiment [8], above 64 µg/mL; in experiment [9], 4 µg/mL; in experiment [10], 4 µg/mL; in [11] it was 8 µg/mL.

For `COc1ccc(C#Cc2c3ccccc3[n+](C)c3ccccc23)cc1.[I-]`, the MIC in experiment [1] was 16 µg/mL; in [2] it was 16 µg/mL; in experiment [3] it was 4 µg/mL; in [4], 8 µg/mL; in [5], 4 µg/mL; in experiment [6], above 64 µg/mL. The MIC in experiment [7] is 16 µg/mL; in experiment [8] it was above 64 µg/mL; in experiment [9], 4 µg/mL; in experiment [10], 4 µg/mL; in experiment [11], 16 µg/mL.

`CCCCc1ccc(C#Cc2c3ccccc3[n+](C)c3ccccc23)cc1.[I-]`: the minimum inhibitory concentration (MIC) in [1] was 8 µg/mL; in experiment [2], 8 µg/mL; in [3] it was 4 µg/mL; in [4], 4 µg/mL; in experiment [5] it was 2 µg/mL; in experiment [6], above 64 µg/mL. The MIC in experiment [7] is 8 µg/mL; in experiment [8], above 64 µg/mL; in experiment [9], 4 µg/mL; in experiment [10], 4 µg/mL; in [11] it was 8 µg/mL.

With `Cc1ccccc1-c1c2ccccc2[n+](C)c2ccccc12.[I-]`, the MIC is 64 µg/mL in [1]; above 64 µg/mL in [2]; 8 µg/mL in [3]; above 64 µg/mL in [4]; above 64 µg/mL in experiment [5]; above 64 µg/mL in [6]. Besides, the minimal inhibitory concentration (MIC) was above 64 µg/mL in experiment [7]; above 64 µg/mL in experiment [8]; 64 µg/mL in [9]; 32 µg/mL in experiment [10]; above 64 µg/mL in [11].

Regarding `CCc1ccc(-c2c3ccccc3[n+](C)c3ccccc23)cc1.[I-]`, the MIC in [1] is 2 µg/mL; in experiment [2], 4 µg/mL; in experiment [3], 0.25 µg/mL; in experiment [4], 16 µg/mL; in [5], 4 µg/mL; in [6] it was above 64 µg/mL. Further, the MIC in [7] is 64 µg/mL; in experiment [8], above 64 µg/mL; in experiment [9], 1 µg/mL; in [10] it was 2 µg/mL; in [11] it was 32 µg/mL.

As to `CCCCCNc1c2ccccc2[n+](C)c2ccccc12.[Cl-]`, the MIC in experiment [1] was 16 µg/mL; in experiment [2], 32 µg/mL; in [3], above 64 µg/mL; in [4] it was above 64 µg/mL; in experiment [5], above 64 µg/mL; in experiment [6], above 64 µg/mL. The MIC in experiment [7] was 64 µg/mL; in [8], above 64 µg/mL; in [9], above 64 µg/mL; in experiment [10], 64 µg/mL; in experiment [11], 64 µg/mL.

Turning to `Cc1ccccc1C#Cc1c2ccccc2[n+](C)c2ccccc12.[I-]`, the MIC is 8 µg/mL in experiment [1]; 16 µg/mL in experiment [2]; 4 µg/mL in experiment [3]; 4 µg/mL in [4]; 8 µg/mL in [5]; above 64 µg/mL in experiment [6]. Also, the MIC was 8 µg/mL in [7]; above 64 µg/mL in experiment [8]; 2 µg/mL in experiment [9]; 8 µg/mL in [10]; 16 µg/mL in [11].

For the compound `CCCCCCCCNc1c2ccccc2[n+](C)c2ccccc12.[Cl-]`, the MIC in experiment [1] is 16 µg/mL; in [2], 16 µg/mL; in experiment [3] it was 8 µg/mL; in experiment [4], 16 µg/mL; in [5], 16 µg/mL; in [6], above 64 µg/mL. Further, the MIC in experiment [7] was 4 µg/mL; in experiment [8], above 64 µg/mL; in [9], 8 µg/mL; in [10] it was 16 µg/mL; in experiment [11] it was 16 µg/mL.

For `C[n+]1c2ccccc2c(/C=C/c2ccccc2)c2ccccc21.[I-]`, the MIC in [1] was 0.25 µg/mL; in experiment [2] it was 0.5 µg/mL; in [3], 0.5 µg/mL; in [4], 4 µg/mL; in experiment [5] it was 2 µg/mL; in experiment [6], above 64 µg/mL. In addition, the minimum inhibitory concentration (MIC) was 8 µg/mL in experiment [7]; above 64 µg/mL in experiment [8]; 2 µg/mL in experiment [9]; 1 µg/mL in experiment [10]; 8 µg/mL in experiment [11].

`Cc1ccc(/C=C/c2c3ccccc3[n+](C)c3ccccc23)cc1.[I-]`: the MIC in experiment [1] was 0.25 µg/mL; in experiment [2] it was 0.5 µg/mL; in experiment [3], 0.5 µg/mL; in experiment [4], 4 µg/mL; in experiment [5], 0.5 µg/mL; in experiment [6], above 64 µg/mL. Further, the MIC in [7] turned out to be 8 µg/mL; in experiment [8], 64 µg/mL; in experiment [9], 1 µg/mL; in experiment [10] it was 1 µg/mL; in experiment [11], 2 µg/mL.

Regarding `C[n+]1c2ccccc2c(/C=C/c2ccc(-c3ccccc3)cc2)c2ccccc21.[I-]`, the minimum inhibitory concentration (MIC) in experiment [1] was 0.5 µg/mL; in [2], 0.5 µg/mL; in experiment [3], 0.5 µg/mL; in experiment [4], 2 µg/mL; in experiment [5], 2 µg/mL; in experiment [6], above 64 µg/mL. The MIC in experiment [7] came out at 4 µg/mL; in [8], 32 µg/mL; in experiment [9], 1 µg/mL; in experiment [10], 1 µg/mL; in experiment [11] it was 2 µg/mL.

For `C[n+]1c2ccccc2c(-c2cccc(F)c2)c2ccccc21.[I-]`, the MIC in experiment [1] is 4 µg/mL; in [2] it was 16 µg/mL; in experiment [3], 8 µg/mL; in [4], above 64 µg/mL; in experiment [5], 32 µg/mL; in [6] it was above 64 µg/mL. Also, the MIC in [7] is above 64 µg/mL; in [8], above 64 µg/mL; in experiment [9] it was 16 µg/mL; in experiment [10] it was 16 µg/mL; in experiment [11], above 64 µg/mL.

Take `CCCCc1ccc(/C=C/c2c3ccccc3[n+](C)c3ccccc23)cc1.[I-]`: the minimum inhibitory concentration (MIC) in [1] is 0.5 µg/mL; in experiment [2], 0.5 µg/mL; in experiment [3] it was 1 µg/mL; in experiment [4], 8 µg/mL; in [5], 0.5 µg/mL; in experiment [6], above 64 µg/mL. In addition, the minimum inhibitory concentration (MIC) in experiment [7] is 8 µg/mL; in experiment [8], above 64 µg/mL; in [9], 2 µg/mL; in experiment [10] it was 1 µg/mL; in [11], 2 µg/mL.

Take `COc1ccc(-c2c3ccccc3[n+](C)c3ccccc23)cc1.[I-]`: the MIC in [1] is 8 µg/mL; in experiment [2], 16 µg/mL; in experiment [3], 4 µg/mL; in [4], above 64 µg/mL; in [5], 16 µg/mL; in experiment [6], above 64 µg/mL. The MIC is above 64 µg/mL in experiment [7]; above 64 µg/mL in experiment [8]; 8 µg/mL in experiment [9]; 8 µg/mL in experiment [10]; above 64 µg/mL in [11].

With `CCc1ccc(/C=C/c2c3ccccc3[n+](C)c3ccccc23)cc1.[I-]`, the MIC is 0.5 µg/mL in experiment [1]; 1 µg/mL in [2]; 0.5 µg/mL in experiment [3]; 2 µg/mL in experiment [4]; 1 µg/mL in experiment [5]; above 64 µg/mL in experiment [6]. Besides, the minimal inhibitory concentration (MIC) in experiment [7] worked out at 8 µg/mL; in experiment [8], 64 µg/mL; in experiment [9], 1 µg/mL; in experiment [10], 1 µg/mL; in experiment [11] it was 4 µg/mL.

In the case of `CCOc1ccc(/C=C/c2c3ccccc3[n+](C)c3ccccc23)cc1.[I-]`, the MIC in experiment [1] was below 0.125 µg/mL; in experiment [2] it was 0.5 µg/mL; in experiment [3] it was 0.5 µg/mL; in experiment [4], 2 µg/mL; in [5], 16 µg/mL; in [6] it was above 64 µg/mL. In addition, the MIC in [7] was 8 µg/mL; in experiment [8] it was above 64 µg/mL; in experiment [9], 1 µg/mL; in [10] it was 2 µg/mL; in experiment [11], 4 µg/mL.

In the case of `C[n+]1c2ccccc2c(-n2cccc2)c2ccccc21.[Cl-]`, the MIC was 16 µg/mL in [1]; 64 µg/mL in [2]; 32 µg/mL in [3]; above 64 µg/mL in experiment [4]; 64 µg/mL in [5]; above 64 µg/mL in experiment [6]. Besides, the MIC in [7] is 64 µg/mL; in experiment [8], above 64 µg/mL; in experiment [9] it was 64 µg/mL; in experiment [10], 64 µg/mL; in experiment [11], above 64 µg/mL.
